According to ChEMBL document CHEMBL4304827, “Design, synthesis and evaluation of structurally diverse chrysin-chromene-spirooxindole hybrids as anticancer agents” (Bioorg Med Chem, 2019):

Tests used:
[1] = tested on: A549; assay: Antiproliferative activity against human A549 cells assessed as reduction in cell proliferation incubated for 48 hrs by MTT assay; format: functional, cell-based; conditions: A549, 48 h
Outline: (§1)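 Log-phase cells were plated at 5 × 10^3/well in RPMI-1640 with 10% FBS and cultured 24 h. Compounds were added at graded concentrations (DMSO <0.1%) for 48 h. MTT (5 mg/mL) was added for about 4 h, formazan was dissolved in DMSO and A490 was read. IC50 was calculated from ≥3 independent experiments and reported as mean ± SD. Chrysin served as positive control.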

[2] = tested on: K562; assay: Antiproliferative activity against human K562 cells assessed as reduction in cell proliferation incubated for 48 hrs by MTT assay; format: functional, cell-based; conditions: K562, 48 h; outline: as §1
[3] = tested on: NCI-H1299; assay: Antiproliferative activity against human H1299 cells assessed as reduction in cell proliferation incubated for 48 hrs by MTT assay; format: functional, cell-based; conditions: NCI-H1299, 48 h; outline: as §1
[4] = tested on: PC-3; assay: Antiproliferative activity against human PC3 cells assessed as reduction in cell proliferation incubated for 48 hrs by MTT assay; format: functional, cell-based; conditions: PC-3, 48 h; outline: as §1
[5] = tested on: MRC5; assay: Cytotoxicity against human MRC5 cells assessed as reduction in cell proliferation incubated for 48 hrs by MTT assay; format: cell-based; conditions: MRC5, 48 h; outline: as §1

Structure (SMILES) | IC50 [1] | IC50 [2] | IC50 [3] | IC50 [4] | IC50 [5]
COc1ccc2c(c1)C1(C(=O)N2Cc2ccccc2)C(C#N)=C(N)Oc2cc3oc(-c4ccccc4)cc(=O)c3c(O)c21 (stereo not given) | > 50 µM | > 50 µM | > 50 µM | > 50 µM | –
N#CC1=C(N)Oc2cc3oc(-c4ccccc4)cc(=O)c3c(O)c2C12C(=O)N(Cc1ccccc1)c1ccc(F)cc12 (stereo not given) | > 50 µM | > 50 µM | > 50 µM | > 50 µM | –
COc1ccc(-c2cc(=O)c3c(O)c4c(cc3o2)OC(N)=C(C#N)C42C(=O)N(C)c3ccc(C)cc32)c(OC)c1 (stereo not given) | > 50 µM | 12.2 µM | > 50 µM | > 50 µM | –
CCN1C(=O)C2(C(C#N)=C(N)Oc3cc4oc(-c5ccc(OC)cc5OC)cc(=O)c4c(O)c32)c2cc(Cl)ccc21 (stereo not given) | > 50 µM | 8.45 µM | > 50 µM | > 50 µM | –
N#CC1=C(N)Oc2cc3oc(-c4ccccc4)cc(=O)c3c(O)c2C12C(=O)Nc1cc(Br)ccc12 (stereo not given) | 9.34 µM | 8.7 µM | 14.4 µM | 24.8 µM | –
COc1ccc(-c2cc(=O)c3c(O)c4c(cc3o2)OC(N)=C(C#N)C42C(=O)N(Cc3ccccc3)c3ccccc32)c(OC)c1 (stereo not given) | > 50 µM | > 50 µM | > 50 µM | > 50 µM | –
N#CC1=C(N)Oc2cc3oc(-c4ccccc4)cc(=O)c3c(O)c2C12C(=O)Nc1cc(Cl)ccc12 (stereo not given) | 8.47 µM | 9.25 µM | 16.6 µM | 25.7 µM | –
CCN1C(=O)C2(C(C#N)=C(N)Oc3cc4oc(-c5ccccc5)cc(=O)c4c(O)c32)c2cccc(C)c21 (stereo not given) | > 50 µM | > 50 µM | > 50 µM | > 50 µM | –
Cc1ccc2c(c1)C1(C(=O)N2Cc2ccccc2)C(C#N)=C(N)Oc2cc3oc(-c4ccccc4)cc(=O)c3c(O)c21 (stereo not given) | > 50 µM | > 50 µM | > 50 µM | > 50 µM | –
Cc1ccc2c(c1)C1(C(=O)N2)C(C#N)=C(N)Oc2cc3oc(-c4ccccc4)cc(=O)c3c(O)c21 (stereo not given) | > 50 µM | > 50 µM | > 50 µM | > 50 µM | –
Cc1cccc2c1N(Cc1ccccc1)C(=O)C21C(C#N)=C(N)Oc2cc3oc(-c4ccccc4)cc(=O)c3c(O)c21 (stereo not given) | > 50 µM | > 50 µM | > 50 µM | > 50 µM | –
CCN1C(=O)C2(C(C#N)=C(N)Oc3cc4oc(-c5ccccc5)cc(=O)c4c(O)c32)c2cc(C)ccc21 (stereo not given) | > 50 µM | > 50 µM | > 50 µM | > 50 µM | –
CC(C)(C)OC(=O)CN1C(=O)C2(C(C#N)=C(N)Oc3cc4oc(-c5ccccc5)cc(=O)c4c(O)c32)c2ccccc21 (stereo not given) | > 50 µM | > 50 µM | > 50 µM | > 50 µM | –

Now from value to compound, other results behind:

IC50 [1] | IC50 [2] | IC50 [3] | IC50 [4] | Structure (SMILES) | IC50 [5]
> 50 µM | 36.4 µM | > 50 µM | > 50 µM | N#CC1=C(N)Oc2cc3oc(-c4ccccc4)cc(=O)c3c(O)c2C12C(=O)N(Cc1ccccc1)c1ccc(Br)cc12 (stereo not given) | –
> 50 µM | 37.5 µM | > 50 µM | > 50 µM | N#CC1=C(N)Oc2cc3oc(-c4ccccc4)cc(=O)c3c(O)c2C12C(=O)Nc1c(Cl)cccc12 (stereo not given) | –
4.72 µM | 4.34 µM | 11.2 µM | 21.4 µM | CN1C(=O)C2(C(C#N)=C(N)Oc3cc4oc(-c5ccccc5)cc(=O)c4c(O)c32)c2cc(Cl)ccc21 (stereo not given) | –
> 50 µM | > 50 µM | > 50 µM | > 50 µM | N#CC1=C(N)Oc2cc3oc(-c4ccccc4)cc(=O)c3c(O)c2C12C(=O)N(c1ccccc1)c1ccccc12 (stereo not given) | –
> 50 µM | 16.1 µM | > 50 µM | > 50 µM | CCN1C(=O)C2(C(C#N)=C(N)Oc3cc4oc(-c5ccc(OC)cc5OC)cc(=O)c4c(O)c32)c2cc(Br)ccc21 (stereo not given) | –
37.6 µM | 36.4 µM | > 50 µM | > 50 µM | N#CC1=C(N)Oc2cc3oc(-c4ccccc4)cc(=O)c3c(O)c2C12C(=O)Nc1ccccc12 (stereo not given) | –
> 50 µM | > 50 µM | > 50 µM | > 50 µM | CN1C(=O)C2(C(C#N)=C(N)Oc3cc4oc(-c5ccccc5)cc(=O)c4c(O)c32)c2ccccc21 (stereo not given) | –
> 50 µM | 41.4 µM | > 50 µM | > 50 µM | CN1C(=O)C2(C(C#N)=C(N)Oc3cc4oc(-c5ccccc5)cc(=O)c4c(O)c32)c2cccc(Cl)c21 (stereo not given) | –
> 50 µM | > 50 µM | > 50 µM | > 50 µM | Cc1ccc2c(c1)C1(C(=O)N2Cc2ccccc2)C(C#N)=C(N)Oc2cc3oc(-c4ccccc4F)cc(=O)c3c(O)c21 (stereo not given) | –
> 50 µM | 36.3 µM | > 50 µM | > 50 µM | N#CC1=C(N)Oc2cc3oc(-c4ccccc4)cc(=O)c3c(O)c2C12C(=O)N(Cc1ccccc1)c1ccc(Cl)cc12 (stereo not given) | –
> 50 µM | > 50 µM | > 50 µM | > 50 µM | O=c1cc(-c2ccccc2)oc2cc(O)cc(O)c12 [CHRYSIN] | > 100 µM
> 50 µM | 47.8 µM | > 50 µM | > 50 µM | N#CC1=C(N)Oc2cc3oc(-c4ccccc4)cc(=O)c3c(O)c2C12C(=O)N(Cc1ccccc1)c1c(Cl)cccc12 (stereo not given) | –
7.06 µM | 5.87 µM | 10.2 µM | > 50 µM | Cc1ccc2c(c1)C1(C(=O)N2C)C(C#N)=C(N)Oc2cc3oc(-c4ccccc4)cc(=O)c3c(O)c21 (stereo not given) | –
